From PubChem BioAssay
Beta cell apopt = beta cell apoptosis inhibition | INS-1E cytokine-induced death, ATP luminescence, 48 h; percent of positive-control rescue, neutral wells zero | protection from apoptosis, % (test concentration not listed) | AID 435005 | hit rate 0.8% among 300,000;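 active means Every replicate reaches about 75%, or at least half do and their mean reaches it too, limit read from the data; inconclusive means At least half of replicates reach the limit but their mean does not; inactive means Under half of replicates reach the limit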;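 further: higher means more ATP so stronger rescue from cytokine killing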
GRIN3A LBD mod = modulators (binders) of human NR3A ligand-binding domain; NR3A LBD differential scanning fluorimetry, Tm shift; 0% = protein alone, 100% = glycine-bound protein; Tm shift relative to glycine control, % at 25 µM; hit rate 2.5% among 340,000;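 active means melting temperature shift of at least 10% of the positive control shift, at one fixed dose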
T cruzi inh = T. cruzi replication inhibition. hit rate 1.4% among 300,000. T. cruzi beta-gal in NIH3T3, luminescence, 90 h. inhibition, % (concentration not given with the values);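 active means mean inhibition across valid replicates above about 55%, limit read from the data; inconclusive means mean below that limit but half or more replicates reach it; inactive means mean below it, under half of replicates reach it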;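 further: signal also drops with host cell toxicity which is not excluded here; higher percent means less beta-gal luminescence so fewer parasites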
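System: mouse NIH/3T3 fibroblasts infected with β-gal-expressing T. cruzi Tulahuen C4 / Input: NIH/3T3 cells, 5,000 per well / Buffer or medium: Low-serum DMEM with 2% FBS / Probe or stimulus: 5000 reporter trypomastigotes per well / Schedule: ≥90 h infection period, 3 h prior cell attachment / Measured by: GalScreen luminescence, 60 min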
PREPL inhibitor = human PREPL enzyme inhibition. Q4J6C6. recombinant PREPL, fluorescence polarization activity-based probe. inhibition, % at 5.96 µM. hit rate 0.68% among 320,000; in the data active means inhibition above about 43%
Target sequence (Q4J6C6 whole entry, looked up): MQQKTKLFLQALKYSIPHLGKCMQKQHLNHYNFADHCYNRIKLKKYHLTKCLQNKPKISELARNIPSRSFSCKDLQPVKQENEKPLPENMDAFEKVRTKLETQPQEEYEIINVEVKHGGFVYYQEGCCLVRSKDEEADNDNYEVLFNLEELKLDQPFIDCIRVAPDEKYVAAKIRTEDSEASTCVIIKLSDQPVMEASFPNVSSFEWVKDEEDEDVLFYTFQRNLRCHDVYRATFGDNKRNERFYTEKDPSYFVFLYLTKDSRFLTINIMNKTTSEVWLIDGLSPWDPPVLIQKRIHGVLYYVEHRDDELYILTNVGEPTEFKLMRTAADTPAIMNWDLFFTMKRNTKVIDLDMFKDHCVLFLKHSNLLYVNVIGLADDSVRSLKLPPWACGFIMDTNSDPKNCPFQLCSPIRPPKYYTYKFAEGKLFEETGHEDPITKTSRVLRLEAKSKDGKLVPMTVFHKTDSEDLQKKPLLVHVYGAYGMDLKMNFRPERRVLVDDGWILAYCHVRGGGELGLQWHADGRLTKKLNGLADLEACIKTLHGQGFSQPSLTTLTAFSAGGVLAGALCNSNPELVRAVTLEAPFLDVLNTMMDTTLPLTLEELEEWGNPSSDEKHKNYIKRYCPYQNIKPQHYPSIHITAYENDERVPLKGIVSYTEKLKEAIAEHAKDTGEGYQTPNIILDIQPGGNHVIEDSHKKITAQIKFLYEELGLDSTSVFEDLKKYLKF
CSC inhib = cancer stem cell inhibition | hit rate 1.1% among 300,000 | inhibition, % at 7.5 µM | cancer stem cell-like cells viability, luminescence; in the data active means inhibition above about 75%; inconclusive means no clear call, values can overlap the other calls; tested in HMLE shEcad cells
CHOP inh = blocks CHOP induction under ER stress; inhibition, % at 10 µM; AID 2732; CHO-K1 CHOP-promoter luciferase, tunicamycin-induced, 15-18 h; hit rate 3.8% among 220,000;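 active means compounds that reduced the stress-induced luciferase reporter signal by more than about 70% of percent inhibition, limit read from the data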
Of the large screens only hits and unclear results are named; the others gave an inactive call; ! = not active in a repeat. Sampled rows, rich in hits. Any-hit rate of the full collection: about 6.7%.

COC(=O)C1=C(Nc2ccc(C)cc2)C=C(C)C(C(=O)OC)C1c1ccc(OC)cc1 (configuration not stated)	none
Cc1cc(Cl)ccc1OCC(=O)OCC(=O)Nc1ccc(F)c([N+](=O)[O-])c1	GRIN3A LBD mod 25.7 (no result: T cruzi inh)
O=C(/C=C/c1ccc([N+](=O)[O-])cc1)Nc1cccc(C(=O)Nc2ccccc2C(=O)O)c1	GRIN3A LBD mod 16.7 (no result: CHOP inh)
C(#Cc1ccccc1)C[N+]1(CC#Cc2cccc3ccccc23)CCCC1	Beta cell apopt 77
O=C(CCNC(=O)c1ccc([N+](=O)[O-])cc1)NC1CCCCCC1	none (no result: T cruzi inh, CHOP inh)
C=CCn1c(SCC(=O)NCC2CCCO2)nnc1-c1ccccc1 (configuration not stated)	none
c1ccc(-c2nnc(OCc3cccnc3)c3ccccc23)cc1	none
O=C(CCCCCCCC(=O)N1CCCC1)N1CCCC1	none (no result: Beta cell apopt, T cruzi inh, PREPL inhibitor, CSC inhib, CHOP inh)
CCOC(=O)n1c(=O)n(Cc2ccc(Cl)cc2Cl)c2ccccc21	CHOP inh 80.6 (no result: CSC inhib)
CCC(=O)NNc1ccc(Br)cc1	CSC inhib 80
CS(=O)(=O)c1cccc(NC(=O)c2ccc(Cl)c(Cl)c2)c1	T cruzi inh 57.7
CCOC(=O)Nc1ccc2c(COC(=O)CNS(=O)(=O)c3cccc(Br)c3)cc(=O)oc2c1	GRIN3A LBD mod 26 (no result: Beta cell apopt)
COCCNC(=O)C(=O)NCC1OCCN1S(=O)(=O)c1ccc2c(c1)OCCO2 (configuration not stated)	none
COc1ccc2cc(C(=O)Nc3ccc(F)cc3)sc(=O)c2c1OC	GRIN3A LBD mod 20.9
COc1cccc(-c2nc(CS(=O)(=O)CC(=O)Nc3cc(C)ccc3C)c(C)o2)c1	CHOP inh 77
NC(=S)NN=C1c2cc(Cl)ccc2-c2c1cc(Cl)cc2[N+](=O)[O-]	GRIN3A LBD mod 11.5 (no result: Beta cell apopt, T cruzi inh, PREPL inhibitor, CSC inhib, CHOP inh)
CCC(C)Sc1cccc(-c2nc3cc(C)ccn3c2NCc2ccccc2)c1 (configuration not stated)	CSC inhib 123 (no result: CHOP inh)
CCCNC(=O)Cn1cnc2sc(C(=O)N3CCN(Cc4ccc5c(c4)OCO5)CC3)c(C)c2c1=O	none
COc1ccc(C)cc1Nc1n[n+](C)c(-c2c3ccccc3cc3ccccc23)s1	none (no result: CHOP inh)
Cc1nn(CCC(=O)O)c2nc(-c3cccnc3)cc(C(F)(F)F)c12	none
O=C(Nc1nnc(-c2ccco2)s1)c1ccccc1	none
CCn1nc(C)c(CNC(=O)c2ccc(OC3CCN(Cc4ccccn4)CC3)cc2)c1C	Beta cell apopt 79 (no result: PREPL inhibitor, CHOP inh)
COCCN1C=C(C(=O)OC)C(c2ccc3c(c2)OCO3)C(C(=O)OC)=C1	none
N#Cc1ccccc1Cn1cc(/C=N/Nc2ccc([N+](=O)[O-])cn2)c2ccccc21	T cruzi inh 64
COc1ccc(C(=O)N/N=C/c2c[nH]c3ccccc23)cc1	GRIN3A LBD mod 37 (no result: CHOP inh)
COc1ccc(-c2oc3ccccc3c2C#Cc2cncn2C)cc1	CSC inhib 103 (no result: T cruzi inh, CHOP inh)
O=C(NCCOCCOCCNC(=O)c1cccnc1)c1cccnc1	Beta cell apopt 120
COc1cc2c(cc1NC(=O)C(C)Sc1ccc(NC(C)=O)cc1)oc1ccccc12 (configuration not stated)	GRIN3A LBD mod 16
CCC1CSC(Nc2ccc(C(=O)/C=C/c3cccc(C)c3)cc2)=N1 (configuration not stated)	T cruzi inh 60.0, CSC inhib 87.5
COc1ccc(/C=N/NC(=O)c2[nH]nc3c2CCc2ccccc2-3)cc1OC	GRIN3A LBD mod 33.6
C=CCOc1ccc(/C=N\NC(N)=S)cc1	T cruzi inh 64.4
COc1ccc(OC)c(NC(=O)c2cc(-c3cc(C)ccc3O)n[nH]2)c1	GRIN3A LBD mod 37 (no result: PREPL inhibitor, CHOP inh)
CCN(CC)c1ccc2cc(S(=O)(=O)c3ccc(Cl)cc3)c(=O)oc2c1	CSC inhib 99
COC(=O)c1cc2nc(-c3ccc(OC)cc3)cc(C(F)(F)F)n2n1	CHOP inh 70 (no result: Beta cell apopt, T cruzi inh)
CCOc1ccc(NC(=O)CN(C)C(=O)c2ccccc2SCc2c(C)noc2C)cc1OCC	none (no result: CHOP inh)
COc1ccc(C(=O)NCC(=O)OCC(=O)N2N=C(c3ccc(Cl)cc3)CC2c2ccco2)cc1OC (configuration not stated)	GRIN3A LBD mod 11.3
CC(C)(C)OC(=O)C[C@@H]1C/C=C\C[C@H](CC(=O)N(CCO)Cc2ccccc2)C(=O)NCCOC1=O	none (no result: Beta cell apopt, T cruzi inh, CSC inhib, CHOP inh)
O=C1CCCCC1Nc1ccc2ccccc2c1 (configuration not stated)	none (no result: Beta cell apopt, T cruzi inh, PREPL inhibitor, CSC inhib, CHOP inh)
COc1cccc(NC(=O)Nc2ccc3nsnc3c2)c1	GRIN3A LBD mod 37 (no result: Beta cell apopt, CSC inhib)
Cc1ccc(Cn2c(C(CO)Nc3nc(-c4ccc(Cl)c([N+](=O)[O-])c4)cs3)nc3ccccc32)cc1 (configuration not stated)	GRIN3A LBD mod 26 (no result: CHOP inh)
CCOC(=O)n1c(=O)n(Cc2ccccc2Cl)c2ccccc21	none
Cc1cc(C=C2C(=O)c3ccccc3C2=O)c(C)n1-c1ccc(C(=O)O)cc1	none
O=C(c1cnc(N2CCN(c3ncccn3)CC2)c2ccccc12)N1CCN(c2ccccn2)CC1	none
Cc1ccc(S(=O)(=O)Nc2ccc3nc(C)sc3c2)cc1	none
COc1ccc(CNC(=O)C2CCC(=O)N(CCCN3CCCC3=O)C2)c(OC)c1 (configuration not stated)	none (no result: CHOP inh)
CCOC(=O)Cc1cn(C(=O)OC(C)(C)C)c2ccccc12	none (no result: T cruzi inh, CHOP inh)
O=C1c2ccccc2C(=O)N1CCC#Cc1ccc2cc(CCO)oc(=O)c2c1	none (no result: T cruzi inh, CHOP inh)
CC1CCc2nc(/C(C#N)=C/c3ccncc3)sc2C1 (configuration not stated)	none
CC(OC(=O)/C=C/c1ccccc1)C(=O)Nc1cccc(C#N)c1 (configuration not stated)	none (no result: CHOP inh)
C=CCOc1cccc(/C=C2\C(=O)N(Cc3ccc(C)cc3)C(C)=C2C(=O)OC)c1	CSC inhib 85
Cc1cccc(NC(=O)Cn2nnc3ccccc32)c1	none (no result: CSC inhib)
CC(C)C[C@H](NC(=O)C1(c2ccccc2)CCN(C(=O)OC(C)(C)C)CC1)C(=O)N1CCC[C@H]1C(=O)O	none (no result: CHOP inh)
O=C(N/N=C/c1c[nH]c2ccccc12)c1ccc(O)c(O)c1	GRIN3A LBD mod 28 (no result: CHOP inh)
CCOC(=O)c1cc2c(ccn2C)n1CC(=O)N(Cc1ccccc1)c1ccc(F)cc1	CHOP inh 70
O=C(CSc1nnc(Cc2cccs2)n1Cc1ccco1)Nc1cc(Cl)cc(Cl)c1	CHOP inh 81.8
Cc1cc(N2CCN(S(=O)(=O)c3ccc(Cl)cc3)CC2)c2ccccc2n1	Beta cell apopt 81.5 (no result: GRIN3A LBD mod)
CCCCN(CC)C(=O)Cn1cnc2ccc(S(=O)(=O)N3CCC(C)CC3)cc2c1=O	none
